In general, inhibition refers to the percentage by which the read-out fell short of the control. A higher inhibition goes with a strong effect. The IC50 is the concentration needed to halve the response being measured. Lower therefore signals higher potency.

Here are results for 18 compounds from ChEMBL document CHEMBL1150246, “Synthesis and activity of tetrapeptidic HTLV-I protease inhibitors possessing different P3-cap moieties” (Bioorg Med Chem, 2008).

In assay [1] the test system is Human immunodeficiency virus. Put plainly: Inhibition of HIV protease at 50 nM.
In assay [2] the target is T1, Protease (Human T-lymphotropic virus 1, UniProt Q82323).
T1 sequence (Q82323 whole entry): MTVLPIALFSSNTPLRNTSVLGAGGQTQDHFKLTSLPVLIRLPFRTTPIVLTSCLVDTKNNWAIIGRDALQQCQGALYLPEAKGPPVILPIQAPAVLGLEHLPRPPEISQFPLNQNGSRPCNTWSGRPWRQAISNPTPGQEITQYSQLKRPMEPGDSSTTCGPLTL
As to the kind of experiment: Inhibition of HTLV1 protease1. Details: species or system Human T-cell leukemia virus type I. An outline of the steps:
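HTLV-I protease L40I mutant, which blocks autolysis and improves stability. Inhibition reported as IC50 with SEM in nM. Remaining assay steps follow an earlier published procedure.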

Starred links: 1 amine or outer side, 2 acyl side, 3 side chain; linkers in the order of their positions; H or OH if unused. Non-standard residues stand in square brackets, D forms with d. Residues, ends and D or L forms follow the SMILES beside them. X1 = O=C([C@@H](O)[C@H](Cc1ccccc1)N[*:1])[*:2] Some results are limits rather than exact numbers.

`CCC(=O)N[C@H](C(=O)N[C@H](C(=O)N[C@@H](Cc1ccccc1)[C@H](O)C(=O)N1CSC(C)(C)[C@H]1C(=O)NCC(C)C)C(C)(C)C)c1ccccc1` gave an inhibition in assay [1] of over 99%. In addition, half-maximal inhibition in assay [2] (IC50) was put at 105 nM.

The compound `CC(C)CNC(=O)[C@H]1N(C(=O)[C@@H](O)[C@H](Cc2ccccc2)NC(=O)[C@@H](NC(=O)[C@@H](NC(=O)CC(C)C)c2ccccc2)C(C)(C)C)CSC1(C)C` returned an inhibition in assay [1] of over 99%. Further, the 50% inhibitory concentration (IC50) in assay [2] was 102 nM.

In turn, `CCCC(C)C(=O)N[C@H](C(=O)N[C@H](C(=O)N[C@@H](Cc1ccccc1)[C@H](O)C(=O)N1CSC(C)(C)[C@H]1C(=O)NCC(C)C)C(C)(C)C)c1ccccc1` (stereo not given in full) had an inhibition in assay [1] of over 99%. In assay [2], this compound yielded an IC50 of 84.2 nM. Compound `CC(C)CNC(=O)[C@H]1N(C(=O)[C@@H](O)[C@H](Cc2ccccc2)NC(=O)[C@@H](NC(=O)[C@@H](NC(=O)CC(C)(C)C)c2ccccc2)C(C)(C)C)CSC1(C)C` had an inhibition in assay [1] of over 99%. In addition, inhibition in assay [2] was half-maximal at 83.3 nM (IC50). With `CCC(C)(C)C(=O)N[C@H](C(=O)N[C@H](C(=O)N[C@@H](Cc1ccccc1)[C@H](O)C(=O)N1CSC(C)(C)[C@H]1C(=O)NCC(C)C)C(C)(C)C)c1ccccc1`, the inhibition in assay [1] is over 99%. 80.4 nM corresponded to half-maximal inhibition in assay [2] (IC50). `CSCC[C@H](NC(=O)[C@@H](NC(=O)[C@@H]1CCCN1C(=O)[C@@H](O)[C@H](Cc1ccccc1)NC(=O)[C@@H](NC(=O)[C@H](CCC(N)=O)NC(=O)[C@@H]1CCCN1)C(C)C)C(C)C)C(=O)N[C@@H](Cc1cnc[nH]1)C(=O)O` (H-PQV[X1]PVMH-OH) yielded an IC50 in assay [2] of 159 nM. In assay [1], `CCCCC(=O)N[C@H](C(=O)N[C@H](C(=O)N[C@@H](Cc1ccccc1)[C@H](O)C(=O)N1CSC(C)(C)[C@H]1C(=O)NCC(C)C)C(C)(C)C)c1ccccc1` displayed an inhibition of over 99%. Also, the IC50 in assay [2] was determined as 92 nM. `CC(C)CCC(=O)N[C@H](C(=O)N[C@H](C(=O)N[C@@H](Cc1ccccc1)[C@H](O)C(=O)N1CSC(C)(C)[C@H]1C(=O)NCC(C)C)C(C)(C)C)c1ccccc1` yielded an inhibition in assay [1] of over 99%. Besides, in assay [2], the IC50 worked out at 96.5 nM. The matching figures for `CC(C)CNC(=O)[C@H]1N(C(=O)[C@@H](O)[C@H](Cc2ccccc2)NC(=O)[C@@H](NC(=O)[C@@H](NC(=O)c2ccccc2)c2ccccc2)C(C)(C)C)CSC1(C)C`: over 99% and 79.2 nM. On the same counts, the results for `CC(C)CNC(=O)[C@H]1N(C(=O)[C@@H](O)[C@H](Cc2ccccc2)NC(=O)[C@@H](NC(=O)[C@@H](N)c2ccccc2)C(C)(C)C)CSC1(C)C` are over 99% and 332 nM. On the same counts, the results for `CC(=O)N[C@H](C(=O)N[C@H](C(=O)N[C@@H](Cc1ccccc1)[C@H](O)C(=O)N1CSC(C)(C)[C@H]1C(=O)NCC(C)C)C(C)(C)C)c1ccccc1` are over 99% and 107 nM.

`CC(C)CNC(=O)[C@H]1N(C(=O)[C@@H](O)[C@H](Cc2ccccc2)NC(=O)[C@@H](NC(=O)[C@@H](NC(=O)C2CCCCC2)c2ccccc2)C(C)(C)C)CSC1(C)C` came in with an inhibition in assay [1] of over 99%. This compound also registered a concentration for half-maximal inhibition (IC50) in assay [2] of 98.2 nM. The matching figures for `CC(C)CNC(=O)[C@H]1N(C(=O)[C@@H](O)[C@H](Cc2ccccc2)NC(=O)[C@@H](NC(=O)[C@@H](NC(=O)C(C)(C)C)c2ccccc2)C(C)(C)C)CSC1(C)C`: over 99% and 82.8 nM. On the same counts, the results for `CCC(C)CC(=O)N[C@H](C(=O)N[C@H](C(=O)N[C@@H](Cc1ccccc1)[C@H](O)C(=O)N1CSC(C)(C)[C@H]1C(=O)NCC(C)C)C(C)(C)C)c1ccccc1` (stereo not given in full) are over 99% and 88.2 nM. Compound `CCCC(=O)N[C@H](C(=O)N[C@H](C(=O)N[C@@H](Cc1ccccc1)[C@H](O)C(=O)N1CSC(C)(C)[C@H]1C(=O)NCC(C)C)C(C)(C)C)c1ccccc1` yielded an inhibition in assay [1] of over 99%. Further, the half-maximal inhibitory concentration (IC50) in assay [2] amounted to 104 nM. On the same counts, the results for `CC(C)CNC(=O)[C@H]1N(C(=O)[C@@H](O)[C@H](Cc2ccccc2)NC(=O)[C@@H](NC(=O)[C@@H](NC(=O)C2CC2)c2ccccc2)C(C)(C)C)CSC1(C)C` are over 99% and 96.9 nM. For `CC(C)CNC(=O)[C@H]1N(C(=O)[C@@H](O)[C@H](Cc2ccccc2)NC(=O)[C@@H](NC(=O)[C@@H](NC(=O)C(C)C)c2ccccc2)C(C)(C)C)CSC1(C)C`, in assay [1], the inhibition was over 99%. The compound also registered an IC50 in assay [2] of 93.5 nM.

Consider `CC(C)CNC(=O)[C@H]1N(C(=O)[C@@H](O)[C@H](Cc2ccccc2)NC(=O)[C@@H](NC(=O)[C@@H](NC(=O)CCc2ccccc2)c2ccccc2)C(C)(C)C)CSC1(C)C`, for which the inhibition in assay [1] was over 99%. Also, the IC50 in assay [2] was found to be 105 nM.
